Assay [1] is described as follows: Concentration at which one-half of the maximum Low density lipoprotein receptor is upregulated in HepG2 cells.
Assay [2] has as its target Low-density lipoprotein receptor (Homo sapiens, UniProt P01130). As to the kind of experiment: Concentration at which one-half the maximum Low density lipoprotein receptor up-regulation is observed in HepG2 cells. In a few lines:
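HepG2 cells in 96-well plates at 10 000 cells/well, grown 3 days to 80% confluence. Compounds added in DMEM with 1% BSA for 24 h at several concentrations. Formaldehyde-fixed cells probed with MAC-C7 (0.5 µg/mL, 60 min, 4 °C), then alkaline phosphatase-linked anti-mouse IgG, then fluorogenic substrate. EC50 is the concentration giving half-maximal upregulation, determined only when upregulation at 3 µM exceeded 40%. Five replicates.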

Low-density lipoprotein receptor, sequence (P01130 whole entry): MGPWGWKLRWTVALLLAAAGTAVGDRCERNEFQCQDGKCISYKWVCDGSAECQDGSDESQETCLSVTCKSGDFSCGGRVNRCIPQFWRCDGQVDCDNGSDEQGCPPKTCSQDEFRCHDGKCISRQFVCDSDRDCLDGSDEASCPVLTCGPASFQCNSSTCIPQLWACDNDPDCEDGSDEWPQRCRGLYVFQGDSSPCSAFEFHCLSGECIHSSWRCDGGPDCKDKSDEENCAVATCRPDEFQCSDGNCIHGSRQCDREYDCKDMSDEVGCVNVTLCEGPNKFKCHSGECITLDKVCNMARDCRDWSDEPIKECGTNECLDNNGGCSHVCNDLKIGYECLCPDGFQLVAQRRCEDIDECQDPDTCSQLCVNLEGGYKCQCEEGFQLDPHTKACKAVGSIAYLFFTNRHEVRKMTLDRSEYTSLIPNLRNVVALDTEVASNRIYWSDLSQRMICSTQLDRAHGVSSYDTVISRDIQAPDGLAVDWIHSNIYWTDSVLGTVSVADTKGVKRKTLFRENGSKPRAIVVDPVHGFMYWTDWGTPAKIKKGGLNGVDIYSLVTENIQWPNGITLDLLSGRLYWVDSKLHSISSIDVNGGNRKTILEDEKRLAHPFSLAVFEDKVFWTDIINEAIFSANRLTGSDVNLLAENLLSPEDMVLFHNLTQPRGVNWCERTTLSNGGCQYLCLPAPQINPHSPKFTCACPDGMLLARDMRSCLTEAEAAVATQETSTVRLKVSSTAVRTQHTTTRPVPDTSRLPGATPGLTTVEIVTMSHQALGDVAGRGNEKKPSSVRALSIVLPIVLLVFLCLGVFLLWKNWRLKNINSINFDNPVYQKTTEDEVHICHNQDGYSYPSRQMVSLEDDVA

A word on the EC50: it is the concentration at which the effect is half-maximal. Read a high EC50 as weaker potency. In assay [1], `Cc1ccc(NC(=O)CCC2CCCCC2)cc1-c1nc2ccc(O)cc2[nH]1` [3-Cyclohexyl-N-[3-(5-hydroxy-1H-benzoimidazol-2-yl)-4-methyl-phenyl]-propionamide] had an EC50 of 700 nM.
In assay [1], `Cc1ccc2nc(-c3cc(NC(=O)CCC4CCCCC4)ccc3C)[nH]c2c1` [3-Cyclohexyl-N-[4-methyl-3-(5-methyl-1H-benzoimidazol-2-yl)-phenyl]-propionamide] yielded an EC50 of 1300 nM. Against the preceding compound, the EC50 is about 1.9-fold higher.
Still for that read-out and setting: then `Cc1ccc(NC(=O)CCC2CCCCC2)cc1NC(=O)c1ccc(N)cc1` [4-Amino-N-[5-(3-cyclohexyl-propionylamino)-2-methyl-phenyl]-benzamide], with 3800 nM; and `Cc1ccc(NC(=O)CCC2CCCCC2)cc1C(=O)Nc1ccc(O)cc1` [5-(3-Cyclohexyl-propionylamino)-N-(4-hydroxy-phenyl)-2-methyl-benzamide], with 7000 nM; and `CC(=O)Oc1ccc(C(=O)Nc2cc(NC(=O)CCC3CCCCC3)ccc2C)cc1` [Acetic acid 4-[5-(3-cyclohexyl-propionylamino)-2-methyl-phenylcarbamoyl]-phenyl ester], with 2500 nM.
The same measure, in the same setting: under `Cc1ccc(C(=O)NCCC2CCCCC2)cc1NC(=O)c1ccc(O)cc1` [N-(2-Cyclohexyl-ethyl)-3-(4-hydroxy-benzoylamino)-4-methyl-benzamide] stands 2000 nM; under `Cc1ccc(NC(=O)CCC2CCCCC2)cc1-c1nc2ccccc2[nH]1` [N-[3-(1H-Benzoimidazol-2-yl)-4-methyl-phenyl]-3-cyclohexyl-propionamide], 1300 nM.
Same read-out and setting: then `Cc1ccc(NC(=O)CCC2CCCCC2)cc1/C=C(\C#N)c1ccc2c(c1)OCO2` [N-[3-((Z)-2-Benzo[1,3]dioxol-5-yl-2-cyano-vinyl)-4-methyl-phenyl]-3-cyclohexyl-propionamide], with 700 nM; and `Cc1ccc(NC(=O)CCC2CCCCC2)cc1/C=C(\C#N)c1cccnc1` [N-[3-((Z)-2-Cyano-2-pyridin-3-yl-vinyl)-4-methyl-phenyl]-3-cyclohexyl-propionamide], with 1000 nM.
`Cc1ccc(NC(=O)CCC2CCCCC2)cc1NC(=O)c1cccc(O)c1` [N-[5-(3-Cyclohexyl-propionylamino)-2-methyl-phenyl]-3-hydroxy-benzamide] registered an EC50 in assay [1] of 2000 nM.
On the same count and under the same terms, under `Cc1ccc(NC(=O)CCC2CCCCC2)cc1NC(=O)c1ccc(O)cc1` [N-[5-(3-Cyclohexyl-propionylamino)-2-methyl-phenyl]-4-hydroxy-benzamide] stands 1700 nM; under `Cc1ccc(NC(=O)CCC2CCCCC2)cc1NC(=O)c1ccc(CO)cc1` [N-[5-(3-Cyclohexyl-propionylamino)-2-methyl-phenyl]-4-hydroxymethyl-benzamide], 7600 nM; under `Cc1ccc(NC(=O)CCC2CCCCC2)cc1NC(=O)c1ccccc1` [N-[5-(3-Cyclohexyl-propionylamino)-2-methyl-phenyl]-benzamide], 2000 nM.
`Cc1ccc(NC(=O)CCC2CCCCC2)cc1NC(=O)c1cccnc1` [N-[5-(3-Cyclohexyl-propionylamino)-2-methyl-phenyl]-nicotinamide]: in assay [1], a half-maximal response (EC50) required 1200 nM. This EC50 is about 1.7-fold lower than that of the compound before.
In assay [2], `Cc1ccc(C(=O)CCCC2CCCCC2)cc1NC(=O)c1cccnc1` [N-[5-(4-Cyclohexyl-butyryl)-2-methyl-phenyl]-nicotinamide] registered an EC50 of 2000 nM. In other words, the single-digit micromolar range.
The compound `Cc1ccc(NC(=O)CCCC2CCCCC2)cc1NC(=O)c1ccc(O)cc1` [N-[5-(4-Cyclohexyl-butyrylamino)-2-methyl-phenyl]-4-hydroxy-benzamide] yielded an EC50 in assay [1] of 4000 nM.

The values above are taken from BindingDB's records for doi:10.1021/jm960153q (Rhône-Poulenc Rorer, 1996).
